Assay results reported in ChEMBL document CHEMBL2177098, “Synthesis and evaluation of novel ¹⁸F labeled 2-pyridinylbenzoxazole and 2-pyridinylbenzothiazole derivatives as ligands for positron emission tomography (PET) imaging of β-amyloid plaques” (J Med Chem, 2012).

Assays:
Brain [1] = experiment: Drug uptake in ICR mouse brain at 370 kBq/100 ul, iv at 2 mins by gamma-counting analysis; assay type: ADME, organism-based; conditions: in vivo
Summary of the method: (§1)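 Male ICR mice (5 weeks, about 20 g) got 18F tracer in saline (370 KBq per 100 μL) via tail vein; n = 5 per time point, killed at 2, 10, 30, 60 min. Organs weighed and γ-counted; percent dose per gram wet tissue from comparison with diluted injectate aliquots.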

Liver [2] = experiment: Drug uptake in ICR mouse liver at 370 kBq/100 ul, iv at 30 mins by gamma-counting analysis; assay type: ADME, organism-based; conditions: in vivo, 0.5 h; summary of the method: as §1
[3] = Displacement of [125I]-IMPY from amyloid beta (1 to 42) fibrils after 2 hrs by gamma-counting analysis
Summary of the method: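 Competition binding with aggregated Aβ1-42 fibrils and [125I]IMPY (60000−100000 cpm/100 μL) in 0.05% BSA (1 mL total); inhibitors 10⁻⁴−10^−8.5 M in ethanol. Incubated 37 °C for 2 h, then GF/B vacuum filtration with PBS (0.02 M, pH 7.4) washes and γ counting. Three repeats; IC50 converted to Ki by Cheng−Prusoff.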

Blood [4] = experiment: Drug uptake in ICR mouse blood at 370 kBq/100 ul, iv at 10 mins by gamma-counting analysis; assay type: ADME, organism-based; conditions: in vivo; summary of the method: as §1
Kidney [5] = experiment: Drug uptake in ICR mouse kidney at 370 kBq/100 ul, iv at 60 mins by gamma-counting analysis; assay type: ADME, organism-based; conditions: in vivo, 1 h; summary of the method: as §1
Kidney [6] = experiment: Drug uptake in ICR mouse kidney at 370 kBq/100 ul, iv at 10 mins by gamma-counting analysis; assay type: ADME, organism-based; conditions: in vivo; summary of the method: as §1
Brain [7] = experiment: Drug uptake in healthy human brain at 370 KBq/100 ul after 1 hr by autoradiographic analysis; assay type: ADME, tissue-based; conditions: in vitro
Bone [8] = experiment: Drug uptake in ICR mouse bone at 370 kBq/100 ul, iv at 60 mins by gamma-counting analysis; assay type: ADME, organism-based, Bone element; conditions: in vivo, 1 h; summary of the method: as §1
Brain [9] = experiment: Ratio of drug uptake in brain at 2 mins to drug uptake in brain at 60 mins in ICR mouse at 370 KBq/100 ul, iv; assay type: ADME, organism-based; conditions: in vivo
Summary of the method: (§2)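 Normal male ICR mice (5 weeks, about 20 g) received the ¹⁸F tracer in saline (370 KBq per 100 μL) by tail-vein injection. Groups of n = 5 were killed at 2, 10, 30 and 60 min. Organs were removed, weighed and γ-counted against diluted aliquots of the injectate, giving % dose per gram. Stomach and intestine were expressed per organ. The brain ratio is 2 min/60 min uptake. Values are mean ± SD.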

Liver [10] = experiment: Drug uptake in ICR mouse liver at 370 kBq/100 ul, iv at 10 mins by gamma-counting analysis; assay type: ADME, organism-based; conditions: in vivo; summary of the method: as §1
Intestine [11] = experiment: Drug uptake in ICR mouse intestine assessed per organ at 370 kBq/100 ul, iv at 60 mins by gamma-counting analysis; assay type: ADME, organism-based; conditions: in vivo, 1 h
Summary of the method: (§3)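 Male ICR mice (5 weeks, about 20 g) got 18F tracer in saline (370 KBq per 100 μL) via tail vein; n = 5 per time point, killed at 2, 10, 30, 60 min. Organs removed and γ-counted against diluted injectate; expressed as % injected dose per organ.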

Brain [12] = experiment: Drug uptake in ICR mouse brain at 370 kBq/100 ul, iv at 30 mins by gamma-counting analysis; assay type: ADME, organism-based; conditions: in vivo, 0.5 h; summary of the method: as §1
Stomach [13] = experiment: Drug uptake in ICR mouse stomach assessed per organ at 370 kBq/100 ul, iv at 2 mins by gamma-counting analysis; assay type: ADME, organism-based; conditions: in vivo; summary of the method: as §3
Bone [14] = experiment: Drug uptake in ICR mouse bone at 370 kBq/100 ul, iv at 30 mins by gamma-counting analysis; assay type: ADME, organism-based, Bone element; conditions: in vivo, 0.5 h; summary of the method: as §1
Kidney [15] = experiment: Drug uptake in ICR mouse kidney at 370 kBq/100 ul, iv at 30 mins by gamma-counting analysis; assay type: ADME, organism-based; conditions: in vivo, 0.5 h; summary of the method: as §1
Brain [16] = experiment: Drug uptake in ICR mouse brain at 370 kBq/100 ul, iv at 10 mins by gamma-counting analysis; assay type: ADME, organism-based; conditions: in vivo; summary of the method: as §1
Brain [17] = experiment: Drug uptake in wild type C57BL6 mouse brain at 370 KBq/100 ul after 1 hr by autoradiographic analysis; assay type: ADME, tissue-based; conditions: in vitro
Summary of the method: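 Paraffin brain sections from 12-month-old male control C57BL6 mice were deparaffinized through xylene and graded ethanol, then held in PBS (0.2 M, pH 7.4) for 30 min. They were incubated with the ¹⁸F tracer (370 KBq per 100 μL) for 1 h at room temperature. Sections were washed in 40% EtOH, rinsed with water for 1 min, dried, and exposed to a phosphor plate for 2 h. The same sections were then stained with thioflavin S.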

Lung [18] = experiment: Drug uptake in ICR mouse lung at 370 kBq/100 ul, iv at 10 mins by gamma-counting analysis; assay type: ADME, organism-based; conditions: in vivo; summary of the method: as §1
Blood [19] = experiment: Drug uptake in ICR mouse blood at 370 kBq/100 ul, iv at 2 mins by gamma-counting analysis; assay type: ADME, organism-based; conditions: in vivo; summary of the method: as §1
Brain [20] = experiment: Drug uptake in ICR mouse brain at 370 kBq/100 ul, iv at 60 mins by gamma-counting analysis; assay type: ADME, organism-based; conditions: in vivo, 1 h; summary of the method: as §1
Intestine [21] = experiment: Drug uptake in ICR mouse intestine assessed per organ at 370 kBq/100 ul, iv at 30 mins by gamma-counting analysis; assay type: ADME, organism-based; conditions: in vivo, 0.5 h; summary of the method: as §3
Blood [22] = experiment: Drug uptake in ICR mouse blood at 370 kBq/100 ul, iv at 60 mins by gamma-counting analysis; assay type: ADME, organism-based; conditions: in vivo, 1 h; summary of the method: as §1
Spleen [23] = experiment: Drug uptake in ICR mouse spleen at 370 kBq/100 ul, iv at 30 mins by gamma-counting analysis; assay type: ADME, organism-based; conditions: in vivo, 0.5 h; summary of the method: as §1
Bone [24] = experiment: Drug uptake in ICR mouse bone at 370 kBq/100 ul, iv at 10 mins by gamma-counting analysis; assay type: ADME, organism-based, Bone element; conditions: in vivo; summary of the method: as §1
Kidney [25] = experiment: Drug uptake in ICR mouse kidney at 370 kBq/100 ul, iv at 2 mins by gamma-counting analysis; assay type: ADME, organism-based; conditions: in vivo; summary of the method: as §1
Heart [26] = experiment: Drug uptake in ICR mouse heart at 370 kBq/100 ul, iv at 2 mins by gamma-counting analysis; assay type: ADME, organism-based; conditions: in vivo; summary of the method: as §1
Blood [27] = experiment: Drug uptake in ICR mouse blood at 370 kBq/100 ul, iv at 30 mins by gamma-counting analysis; assay type: ADME, organism-based; conditions: in vivo, 0.5 h; summary of the method: as §1
Intestine [28] = experiment: Drug uptake in ICR mouse intestine assessed per organ at 370 kBq/100 ul, iv at 10 mins by gamma-counting analysis; assay type: ADME, organism-based; conditions: in vivo; summary of the method: as §3
Heart [29] = experiment: Drug uptake in ICR mouse heart at 370 kBq/100 ul, iv at 60 mins by gamma-counting analysis; assay type: ADME, organism-based; conditions: in vivo, 1 h; summary of the method: as §1
Stomach [30] = experiment: Drug uptake in ICR mouse stomach assessed per organ at 370 kBq/100 ul, iv at 60 mins by gamma-counting analysis; assay type: ADME, organism-based; conditions: in vivo, 1 h; summary of the method: as §2
Stomach [31] = experiment: Drug uptake in ICR mouse stomach assessed per organ at 370 kBq/100 ul, iv at 30 mins by gamma-counting analysis; assay type: ADME, organism-based; conditions: in vivo, 0.5 h; summary of the method: as §3
Bone [32] = experiment: Drug uptake in ICR mouse bone at 370 kBq/100 ul, iv at 2 mins by gamma-counting analysis; assay type: ADME, organism-based, Bone element; conditions: in vivo; summary of the method: as §1
Heart [33] = experiment: Drug uptake in ICR mouse heart at 370 kBq/100 ul, iv at 10 mins by gamma-counting analysis; assay type: ADME, organism-based; conditions: in vivo; summary of the method: as §1
Liver [34] = experiment: Drug uptake in ICR mouse liver at 370 kBq/100 ul, iv at 60 mins by gamma-counting analysis; assay type: ADME, organism-based; conditions: in vivo, 1 h; summary of the method: as §1
Liver [35] = experiment: Drug uptake in ICR mouse liver at 370 kBq/100 ul, iv at 2 mins by gamma-counting analysis; assay type: ADME, organism-based; conditions: in vivo; summary of the method: as §1
Spleen [36] = experiment: Drug uptake in ICR mouse spleen at 370 kBq/100 ul, iv at 10 mins by gamma-counting analysis; assay type: ADME, organism-based; conditions: in vivo; summary of the method: as §1
Lung [37] = experiment: Drug uptake in ICR mouse lung at 370 kBq/100 ul, iv at 2 mins by gamma-counting analysis; assay type: ADME, organism-based; conditions: in vivo; summary of the method: as §1
Spleen [38] = experiment: Drug uptake in ICR mouse spleen at 370 kBq/100 ul, iv at 2 mins by gamma-counting analysis; assay type: ADME, organism-based; conditions: in vivo; summary of the method: as §1
[39] = n-Octanol-PBS buffer partition coefficient, log D of the compound at 1.5 MBq after 3 mins at pH 7.4; assay type: physicochemical
Summary of the method: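 The tracer was partitioned between n-octanol and PBS by vortexing for 3 min at room temperature, then centrifuged for 5 min at 3000 rpm. Samples of the octanol (50 μL) and aqueous (500 μL) layers were counted. log D is the log of the octanol/PBS counts-per-gram ratio. The octanol layer was repartitioned until values were consistent. Measured in triplicate and repeated three times.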

Stomach [40] = experiment: Drug uptake in ICR mouse stomach assessed per organ at 370 kBq/100 ul, iv at 10 mins by gamma-counting analysis; assay type: ADME, organism-based; conditions: in vivo; summary of the method: as §3
Heart [41] = experiment: Drug uptake in ICR mouse heart at 370 kBq/100 ul, iv at 30 mins by gamma-counting analysis; assay type: ADME, organism-based; conditions: in vivo, 0.5 h; summary of the method: as §1
Lung [42] = experiment: Drug uptake in ICR mouse lung at 370 kBq/100 ul, iv at 30 mins by gamma-counting analysis; assay type: ADME, organism-based; conditions: in vivo, 0.5 h; summary of the method: as §1
Intestine [43] = experiment: Drug uptake in ICR mouse intestine assessed per organ at 370 kBq/100 ul, iv at 2 mins by gamma-counting analysis; assay type: ADME, organism-based; conditions: in vivo; summary of the method: as §3
Lung [44] = experiment: Drug uptake in ICR mouse lung at 370 kBq/100 ul, iv at 60 mins by gamma-counting analysis; assay type: ADME, organism-based; conditions: in vivo, 1 h; summary of the method: as §1
Spleen [45] = experiment: Drug uptake in ICR mouse spleen at 370 kBq/100 ul, iv at 60 mins by gamma-counting analysis; assay type: ADME, organism-based; conditions: in vivo, 1 h; summary of the method: as §1

## CNc1ccc(-c2nc3ccc(OCC[18F])cc3s2)cn1
Brain [1]
  Drug uptake: 7.87 % ID/g
Liver [2]
  Drug uptake: 4.28 % ID/g
[3]
  Ki: 10.1 nM
Blood [4]
  Drug uptake: 3.94 % ID/g
Kidney [5]
  Drug uptake: 3.45 % ID/g
Kidney [6]
  Drug uptake: 4.42 % ID/g
Brain [7]
  Drug uptake: Not Active
Bone [8]
  Drug uptake: 6.7 % ID/g
Brain [9]
  Ratio: 2.78
Liver [10]
  Drug uptake: 5.94 % ID/g
Intestine [11]
  Drug uptake: 19 %ID
Brain [12]
  Drug uptake: 3.38 % ID/g
Stomach [13]
  Drug uptake: 3.61 %ID
Bone [14]
  Drug uptake: 3.77 % ID/g
Kidney [15]
  Drug uptake: 3.62 % ID/g
Brain [16]
  Drug uptake: 4.54 % ID/g
Brain [17]
  Drug uptake: Not Active
Lung [18]
  Drug uptake: 3.02 % ID/g
Blood [19]
  Drug uptake: 4.31 % ID/g
Brain [20]
  Drug uptake: 2.83 % ID/g
Intestine [21]
  Drug uptake: 25.23 %ID
Blood [22]
  Drug uptake: 4.45 % ID/g
Spleen [23]
  Drug uptake: 2.87 % ID/g
Bone [24]
  Drug uptake: 2.43 % ID/g
Kidney [25]
  Drug uptake: 9.57 % ID/g
Heart [26]
  Drug uptake: 5.59 % ID/g
Blood [27]
  Drug uptake: 4.45 % ID/g
Intestine [28]
  Drug uptake: 11.15 %ID
Heart [29]
  Drug uptake: 3.7 % ID/g
Stomach [30]
  Drug uptake: 3.67 %ID
Stomach [31]
  Drug uptake: 4.63 %ID
Bone [32]
  Drug uptake: 2.04 % ID/g
Heart [33]
  Drug uptake: 3.11 % ID/g
Liver [34]
  Drug uptake: 3.06 % ID/g
Liver [35]
  Drug uptake: 10.4 % ID/g
Spleen [36]
  Drug uptake: 3.29 % ID/g
Lung [37]
  Drug uptake: 5.85 % ID/g
Spleen [38]
  Drug uptake: 4.52 % ID/g
[39]
  logD at 0.05 h: 3.59
Stomach [40]
  Drug uptake: 5.61 %ID
Heart [41]
  Drug uptake: 3.33 % ID/g
Lung [42]
  Drug uptake: 3.57 % ID/g
Intestine [43]
  Drug uptake: 12.06 %ID
Lung [44]
  Drug uptake: 2.72 % ID/g
Spleen [45]
  Drug uptake: 2.86 % ID/g
